Shown are actives, neighbours in structure and some others; about 3.1% of the full set was active somewhere.
V-ATPase pH – regulators of yeast V-ATPase proton transport; actives 0.37% (n = 350,000); S. cerevisiae, pHLuorin cytosolic pH fluorescence; response, % at 10 µM; in the data active = response mostly above about 7.3%, no sharp cut-off; inactive = mostly below about 5.4%; note: actives read high
aDG glyco act – alpha-DG glycosylation activation. Pro5-aDG cells, alpha-DG glycosylation AlphaScreen (IIH6); 0% Pro5, 100% B10-LARGE cell signal. activation, % at 10 µM. actives 0.22% (n = 360,000). AID 624168;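 active = activation of at least 8% versus controls, or a plate z-score of at least 8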;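 note: Pro5 are CHO cells carrying HIG-tagged alpha-DG that lacks glycosylation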
ADAM10 inh – inhibits human ADAM10; O14672; recombinant ADAM10, EDANS/DABCYL FRET peptide cleavage, 3 h; inhibition, % at 7 µM; actives 0.62% (n = 370,000); AID 720582;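 active = inhibition above a per-campaign cutoff equal to the mean of compounds falling between control-based bounds plus 3 SD, cut at about 20% in these data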
Target sequence (O14672 214-748 limits assumed): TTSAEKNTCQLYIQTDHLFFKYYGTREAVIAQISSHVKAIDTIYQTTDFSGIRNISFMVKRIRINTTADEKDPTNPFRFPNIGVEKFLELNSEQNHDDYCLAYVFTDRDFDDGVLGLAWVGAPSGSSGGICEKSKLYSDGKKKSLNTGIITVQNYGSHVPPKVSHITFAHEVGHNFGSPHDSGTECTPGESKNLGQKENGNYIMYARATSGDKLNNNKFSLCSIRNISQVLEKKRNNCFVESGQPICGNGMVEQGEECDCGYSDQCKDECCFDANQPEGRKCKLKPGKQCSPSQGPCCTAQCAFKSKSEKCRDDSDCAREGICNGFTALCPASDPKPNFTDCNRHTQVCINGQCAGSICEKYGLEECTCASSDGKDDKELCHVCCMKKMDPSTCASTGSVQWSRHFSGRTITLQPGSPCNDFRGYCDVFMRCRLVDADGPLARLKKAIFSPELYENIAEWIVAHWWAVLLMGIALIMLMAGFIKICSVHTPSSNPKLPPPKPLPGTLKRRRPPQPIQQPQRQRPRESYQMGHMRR
MPTP block – blocks calcium-induced mitochondrial swelling; actives 1.4% (n = 360,000); isolated mouse mitochondria, Ca2+ swelling absorbance, 30 min; inhibition, % at 10 µM;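 active = inhibition of 50% or more, scaled per plate between neutral and stimulator controls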
ADAM17 inh – inhibitors of human ADAM17 | P78536 | recombinant ADAM17, EDANS/DABCYL FRET peptide cleavage | inhibition, % at 6.95 µM | actives 0.83% (n = 370,000);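 active = inhibition above the mean of compounds lying between control limits plus 3 SD, set per campaign, cut at about 8.5% in these data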
Hep lipid drop – hepatic lipid droplet formation modulation; AML12 mouse hepatocytes, oleate lipid droplets, BODIPY imaging; inhibition, % at 6.5 µM; actives 0.4% (n = 240,000); AID 1656;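 active = lipid droplet intensity inhibited by at least 50%, with more than 500 cells counted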
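Test system: AML12 hepatocytes (mouse); reagent: oleate loading, 100 µM; dosing: one dose, 6.5 µM compound; incubation: overnight exposure; signal: fluorescence imaging, 20x objective, two fields per well; read-out basis: % inhibition of corrected integrated BODIPY droplet signal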
ADAM10 confirm – confirmation of inhibitors of human ADAM10. shares compounds with ADAM10 inh. ADAM10 QFRET peptide cleavage, EDANS fluorescence. AID 743208. actives 1% (n = 2,100). inhibition, % at 6.95 µM;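 active = inhibition above about 20% chosen separately for each screening run, limit read from the data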
ADAM17 counter – counter-screen for ADAM10 exosite inhibitors: inhibitors of human ADAM17. actives 0.5% (n = 2,100). inhibition, % at 6.95 µM. ADAM17 QFRET peptide cleavage, EDANS fluorescence. shares compounds with ADAM10 inh;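 active = mean triplicate inhibition above the solvent-only control wells' mean plus 3 SD, cut at about 12% in these data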
ADAM10 ctr – counter-screen for ADAM17 exosite inhibitors: inhibitors of human ADAM10. shares compounds with ADAM17 inh. recombinant ADAM10, EDANS/DABCYL FRET peptide cleavage, 3 h. inhibition, % at 6.95 µM. actives 47% (n = 2,900);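 active = mean inhibition over the triplicate runs exceeds the activity threshold set in the earlier primary screen, cut at about 20% in these data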
ADAM17 confirm – human ADAM17 inhibition, confirmation. shares compounds with ADAM17 inh. recombinant ADAM17, EDANS/DABCYL QFRET peptide cleavage. inhibition, % at 6.95 µM. actives 65% (n = 2,900);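 active = mean inhibition across replicates above the hit cutoff set in the primary screen, cut at about 8.5% in these data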
Large screens that a line does not name were inactive (follow-up assays come after a bar, where shown); ! = not confirmed by another sample.

CC(/C=C1\SC(=O)N(CC(=O)Nc2cccc(O)c2)C1=O)=C\c1ccccc1	ADAM10 inh 29, ADAM17 inh 13 | ADAM10 confirm inactive | ADAM17 counter inactive | ADAM10 ctr 24 | ADAM17 confirm 15
COC(=O)[C@H](CC(C)C)N(CCCc1cn(Cc2ccc(C)cc2)nn1)S(=O)(=O)c1ccccc1Br	ADAM10 inh 23, ADAM17 inh 13 (no result: V-ATPase pH, aDG glyco act, MPTP block, Hep lipid drop) | ADAM10 confirm inactive | ADAM17 counter inactive | ADAM10 ctr 24 | ADAM17 confirm 16
COCCN=c1scc(-c2cc(OC)ccc2OC)n1/N=C/c1c[nH]c2ccccc12	ADAM10 inh 20.1, ADAM17 inh 11.0 | ADAM10 confirm inactive | ADAM17 counter inactive | ADAM10 ctr inactive | ADAM17 confirm 12.2
COc1ccc(S[C@]2(C(=O)N3CCN(C(C)=O)CC3)CC(=O)N(C(=O)C3CC3)[C@@H]2c2ccc(OC)cc2)cc1	none (no result: V-ATPase pH, aDG glyco act, MPTP block, Hep lipid drop)
C=CCN1C(=O)[C@H](CC(=O)N2CCN(C(=O)C3CC3)CC2)[C@@]2(C(=O)OCC)CCCC=C12	none (no result: V-ATPase pH, aDG glyco act, MPTP block, Hep lipid drop)
C=CC[C@@H](CC(=O)N(CCO)Cc1ccccc1)C(=O)NC[C@H](OC(=O)[C@@H](CC=C)Cc1ccc(F)cc1)c1ccccc1	ADAM10 inh 26, ADAM17 inh 13 (no result: Hep lipid drop) | ADAM10 confirm inactive | ADAM17 counter inactive | ADAM10 ctr 34 | ADAM17 confirm 19
S=c1nc(-c2sccc2OCc2ccc(Cl)cc2Cl)[nH][nH]1	ADAM10 inh 20.1, ADAM17 inh 11.3 (no result: Hep lipid drop) | ADAM10 confirm inactive | ADAM17 counter inactive | ADAM10 ctr inactive | ADAM17 confirm 13.2
O=C(CCn1c(=O)oc2ccccc21)N1CCN(c2ccccc2F)CC1	none (no result: Hep lipid drop)
CCOC(=O)c1sc(NC(=O)CSc2nc3cccnc3n2C)nc1C	none
C/C(C=Nn1c(-c2ccc(F)cc2)n[nH]c1=S)=C/c1ccco1	none (no result: V-ATPase pH, aDG glyco act, MPTP block, Hep lipid drop)
CC[C@@]12C(=O)N(c3cccc(Br)c3)C(=O)N1[C@H](c1ccc(F)cc1)[C@@H]1C(=O)N(C3CCCCC3)C(=O)[C@@H]12	ADAM10 inh 25.6, ADAM17 inh 10.7 (no result: Hep lipid drop) | ADAM10 confirm inactive | ADAM17 counter inactive | ADAM10 ctr 19.9 | ADAM17 confirm 14.2
Cc1ccc(S(=O)(=O)Nc2nc(-c3ccc(F)cc3)cs2)cc1	none
CCCC1CCC2(CC1)CCC2OC(=S)NCc1cccc(OC)c1 (stereo unspecified)	none (no result: V-ATPase pH, aDG glyco act, MPTP block, Hep lipid drop)
C=CC[C@@H](CC(=O)N(CCO)Cc1ccccc1)C(=O)N[C@H](COC(=O)[C@@H](CC=C)Cc1ccc(F)cc1)c1ccccc1	ADAM10 inh 34, ADAM17 inh 15 (no result: Hep lipid drop) | ADAM10 confirm inactive | ADAM17 counter inactive | ADAM10 ctr 33 | ADAM17 confirm 17
O=C(CSc1nnc(SCc2cccc3ccccc23)s1)Nc1ccc(S(=O)(=O)Nc2nccs2)cc1	ADAM10 inh 35, ADAM17 inh 11 (no result: V-ATPase pH, aDG glyco act, MPTP block, Hep lipid drop) | ADAM10 confirm inactive | ADAM17 counter inactive | ADAM10 ctr 26 | ADAM17 confirm 11
COC(=O)CN1C(c2cccc(Cl)c2)=Nc2ccc(Cl)cc2C1c1ccccc1 (stereo unspecified)	ADAM10 inh 21, ADAM17 inh 16 | ADAM10 confirm inactive | ADAM17 counter inactive | ADAM10 ctr inactive | ADAM17 confirm 8.8
CN(C)CCN=Cc1c(O)n(Cc2ccccc2)c(=O)c2ccccc12	none
O=C1C=C(c2cccc(Cl)c2O)C[C@@H](c2ccc(Cl)cc2)C1	ADAM10 inh 22, ADAM17 inh 14 (no result: Hep lipid drop) | ADAM10 confirm inactive | ADAM17 counter inactive | ADAM10 ctr 22 | ADAM17 confirm 13
COc1ccc(S(=O)(=O)Nc2cc3c4c(oc3c3ccccc23)CC(C)(C)CC4=O)cc1	ADAM10 inh 26.3, ADAM17 inh 9.1 (no result: Hep lipid drop) | ADAM10 confirm inactive | ADAM17 counter inactive | ADAM10 ctr 21.1 | ADAM17 confirm 11.5
O=C1CC(N(CCc2ccccc2)C(=S)Nc2ccccc2)C(=O)N1c1ccc(Br)cc1 (stereo unspecified)	ADAM10 inh 35, ADAM17 inh 17 | ADAM10 confirm inactive | ADAM17 counter inactive | ADAM10 ctr 46 | ADAM17 confirm 22
COc1ccc(N(Cc2ccccc2)C(=O)CSc2nnc(Cn3nnc4ccccc43)o2)cc1	none
N#Cc1ccccc1N1CCN(C(=O)C2CCN(c3ncnc4c3sc3cccc(F)c34)CC2)CC1	none (no result: V-ATPase pH, aDG glyco act, MPTP block, Hep lipid drop)
O=C(Nc1ccccc1)Nc1ncc(C(F)(F)F)cc1Cl	none (no result: V-ATPase pH, Hep lipid drop)
COC(=O)[C@H](Cc1ccccc1)NC(=O)[C@H]1O[C@@H](n2cnc3c(=O)[nH]c(N)nc32)[C@H](O)[C@@H]1O	none (no result: V-ATPase pH, aDG glyco act, MPTP block, Hep lipid drop)
COC(=O)[C@H](CC(C)C)N(Cc1cn(CC2CCCCC2)nn1)S(=O)(=O)c1ccccc1Br	none (no result: V-ATPase pH, aDG glyco act, MPTP block, Hep lipid drop)
Cc1nn(Cc2ccccc2)c(C)c1/C=N/NC(=O)CNc1cccc(C(F)(F)F)c1	ADAM10 inh 21, ADAM17 inh 11 | ADAM10 confirm inactive | ADAM17 counter inactive | ADAM10 ctr inactive | ADAM17 confirm 10
C=C(C)COc1ccc(-c2[nH]ncc2-c2ccccc2OC)c(O)c1	ADAM10 inh 29.3, ADAM17 inh 18.3 (no result: Hep lipid drop) | ADAM10 confirm inactive | ADAM17 counter inactive | ADAM10 ctr 36.8 | ADAM17 confirm 19.1
COc1ccc(S[C@]2(C(=O)N3CCN(C(C)=O)CC3)CC(=O)N(C(=O)/C=C/c3ccccc3)[C@@H]2c2ccc(OC)cc2)cc1	none (no result: V-ATPase pH, aDG glyco act, MPTP block, Hep lipid drop)
O=S(=O)(/N=C(/Nc1ccc(Cl)c(S(=O)(=O)Nc2ccccc2Cl)c1)c1ccc(F)cc1)c1ccccc1	ADAM10 inh 22.4!, ADAM17 inh 12.4! (no result: Hep lipid drop) | ADAM10 confirm inactive | ADAM17 counter inactive | ADAM10 ctr 36.4 | ADAM17 confirm 18.4
CC(C)(C)NC(=O)C(c1c[nH]c2ccccc12)N(C(=O)Cn1nnc(-c2ccc(F)cc2)n1)c1cccc(O)c1 (stereo unspecified)	ADAM10 inh 28, ADAM17 inh 14 | ADAM10 confirm inactive | ADAM17 counter inactive | ADAM10 ctr 32 | ADAM17 confirm 19

Assay outcomes from PubChem BioAssay.
